# Screening results from PubChem.
# The list is not random: actives were taken first. Their share in the collection is about 6.1%.
# RAM inhibit: inhibitors of the yeast RAM network, primary screen, dse1pr::URA3 reporter, 5-FOA selection; S. cerevisiae dse1pr::URA3 reporter, 5-FOA growth OD615, 2 d; analog-sensitive cbk1-as2 kinase mutant strain; inhibition, % at 50 µM; actives 1.8% (n = 190,000); AID 868, 2007;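 active = inhibition above a set limit, 3 SD over mean compound inhibition, cut at about 8.4% in these data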;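 also: 0% = DMSO-only wells with no growth and 100% = 10 µM 1-NA-PP1 full growth; inhibition rescues growth on 5-FOA so higher OD means more RAM inhibition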
# DAT uptake mod: changed hDAT dopamine uptake under cocaine IC80, either direction, primary screen, cocaine antagonist project, cell-based, LLC-PK1 hDAT, [14C]-dopamine uptake, MLSMR. Sodium-dependent dopamine transporter (Homo sapiens), Q01959. LLC-PK1 hDAT cells, [14C]-dopamine uptake with cocaine IC80; actives deviate in either direction. B-score at 10 µM. actives 1.3% (n = 110,000);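 active = Z score or B-score, a plate-position-corrected score, falls beyond the plate's 99.7% confidence bounds, in either direction; inactive = both scores lie inside the 99.7% bounds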;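 also: scored against the spread of the other compound wells on the same plate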
# Target sequence (Q01959 whole entry, looked up): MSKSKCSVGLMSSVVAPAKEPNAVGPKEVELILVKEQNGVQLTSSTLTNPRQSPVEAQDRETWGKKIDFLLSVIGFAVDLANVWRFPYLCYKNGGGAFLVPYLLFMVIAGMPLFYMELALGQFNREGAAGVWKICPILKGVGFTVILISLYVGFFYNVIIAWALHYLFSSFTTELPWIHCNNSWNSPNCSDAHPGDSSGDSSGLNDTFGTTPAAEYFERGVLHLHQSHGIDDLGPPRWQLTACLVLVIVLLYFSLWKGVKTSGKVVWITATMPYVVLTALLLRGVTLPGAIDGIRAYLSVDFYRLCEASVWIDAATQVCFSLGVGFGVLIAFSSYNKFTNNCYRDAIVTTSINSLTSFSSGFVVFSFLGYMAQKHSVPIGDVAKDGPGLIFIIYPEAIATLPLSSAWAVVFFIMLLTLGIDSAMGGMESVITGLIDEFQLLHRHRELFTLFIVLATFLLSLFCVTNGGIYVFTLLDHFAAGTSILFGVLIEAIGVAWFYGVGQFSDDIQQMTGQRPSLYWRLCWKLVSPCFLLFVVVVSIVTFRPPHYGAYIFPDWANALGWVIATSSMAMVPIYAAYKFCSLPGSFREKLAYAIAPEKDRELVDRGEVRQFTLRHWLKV
# Yeast life ext: compounds extending yeast replicative lifespan, primary screen, S. cerevisiae, OD615; S. cerevisiae growth with nicotinamide; deaD strain in restrictive glucose medium; inhibition of the nicotinamide effect, % at 10 µM; actives 0.68% (n = 130,000); AID 775, 2007;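 active = inhibition above a set limit, placed 3 SD over the median of all compounds, cut at about 26% in these data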;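 also: 0% = nicotinamide-treated wells and 100% = cells grown without nicotinamide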
#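 Assay system: engineered S. cerevisiae DeaD replicative-lifespan strain, galactose-grown log-phase cells; medium: restrictive CSMM-D dextrose medium; also added: nicotinamide, 1.5 mM, co-present with compound; schedule: 48 h compound exposure at 30 °C, humidified; detection: absorbance at 615 nm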
# BB579 growth dn: growth inhibitors of yeast BB579 in restrictive medium, primary screen, yeast lifespan-shortening project, S. cerevisiae; OD615, 48 h; inhibition, % at 10 µM; actives 0.51% (n = 140,000); AID 804, 2007;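 active = inhibition above a set limit, 3 SD over the mean compound inhibition, cut at about 44% in these data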
#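 System: Saccharomyces cerevisiae DeaD strain BB579, replicative lifespan model yeast. Buffer or medium: restrictive glucose-based CSMM-D medium. Doses: one dose, 10 µM compound with 0.25% DMSO. Timing: 4 h preincubation and 48 h exposure at 30 °C. Detection: turbidity as optical density at 615 nm. Benchmarks: amphotericin B 10 µg/mL, positive.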
# Measles CPE: compounds protecting cells from measles virus cytopathic effect, primary screen, measles RdRp inhibitor project, single point, MLSMR library, absorbance; actives 1.5% (n = 140,000); AID 841, 2007; protection (pct of control), % at 4 µM; Measles virus-infected cells, CPE protection; in the data active = protection mostly above about 24%, no sharp cut-off; inactive = mostly below about 26%
# WT yeast gro inh: growth inhibition of WT strain, primary screen, mitochondrial fusion inhibitor project, WT and mutant strains, chemical genetic | mitochondrial fusion phenotypic screen | actives 2.1% (n = 190,000) | inhibition, % at 10 µM | AID 1362, 2008; in the data active = inhibition above about 58%; tested in S. cerevisiae
# Starred values were filed as active, the others as inactive; / = no result given.
SMILES,RAM inhibit,DAT uptake mod,Yeast life ext,BB579 growth dn,Measles CPE,WT yeast gro inh
CCOc1ccc(/C=C/[N+](=O)[O-])c2ccccc12,0,-2.8,-2,56*,1,-9
Cc1cc(=O)oc2cc(OC(=O)c3nn(C(C)C)c(=O)c4ccccc34)ccc12,6,/,0,-33,3,-8
CN(C)c1ccc(/C=C(\Cl)c2nc3ccccc3s2)cc1,8.6*,/,0,-52,5,33
COc1ccccc1C(=O)NNC(=S)NC(=O)c1cc(OC)c(OC)c(OC)c1,2,/,/,/,/,13
Cc1nc(SCC#N)c2c3c(sc2n1)CCC3,1,-0.086,-11,-44,19,18
CCCN(CCC)c1nc2ccccc2n2c(C)nnc12,0,-0.0073,-6,-17,44*,22
CC(=O)N1CCc2cc(C(=O)CN3CCC(C)CC3)ccc21,2,-0.33,-3,-26,35*,16
CC(C)NC(=S)N/N=C/C1=CCC2CC1C2(C)C (stereo unspecified),2,/,1,0,15,73*
COc1ccc(NC(=O)CSc2nnc(CCC(=O)Nc3ccc(C)c(Cl)c3)n2C)cc1,1,-0.016,-13,-37,16,3
CCOC(=O)c1c(NC(=O)c2ccccc2Cl)sc2c1CCc1ccccc1-2,7,/,-4,-45,6,6
Cn1c(=O)[nH]c(=O)c2c1nc(N1CCC(Cc3ccccc3)CC1)n2Cc1ccccc1,1,-0.51,-3,-64,15,17
Cc1ccccc1NC(=O)Cc1nc(CCl)cs1,1,/,-4,-11,42*,11
CCc1nnc(NC(=O)c2cc3ccccc3oc2=O)s1,1,-8.9*,-19,-23,8,-6
Cc1cc(C)n(CC(=O)N/N=C/c2ccccn2)n1,0,/,0,-20,4,-14
O=C(O)C1CC=CCC1C(=O)Nc1cccnc1 (stereo unspecified),4,/,/,/,/,5
O=C(CSc1nc(CCC2CCCC2)nc2ccccc12)NCc1ccc2c(c1)OCO2,8,/,4,-18,6,-13
CCn1c2ccccc2c2cc(CN3CCN(Cc4cc(OC)ccc4O)CC3)ccc21,1,/,/,/,/,60*
C/C(=N\NC(=O)c1cccnc1)c1ccc(OC2OCCOC2Oc2ccc(/C(C)=N/NC(=O)c3cccnc3)cc2)cc1 (stereo unspecified),2,/,/,/,/,3
O=C(NCc1ccc(F)cc1)C(=O)NCC1OCCN1C(=O)c1ccc(Cl)cc1 (stereo unspecified),3,2.4*,1,3,13,13
COc1ccnc(Oc2ccc(C)cc2)c1C#N,0,-0.075,-21,-48,67*,5
COC(=O)c1ccccc1NC(=O)C1CCN(C(=O)c2ccc(OC)cc2)CC1,1,-0.01,-31,-5,16,-8
NC(=O)c1cc2cc(Cc3ccccc3Cl)ccc2oc1=O,5,/,/,/,/,-19
COc1cccc2sc(NN)nc12,0,/,/,/,/,20
CC1CCCN(CCCOc2ccccc2-c2ccccc2)C1 (stereo unspecified),0,/,/,/,/,32
CCOc1ccc2nc(SCC(=O)Nc3nonc3C)[nH]c2c1,9.1*,/,/,/,/,-14
SMILES,RAM inhibit,DAT uptake mod,Yeast life ext,BB579 growth dn,Measles CPE,WT yeast gro inh
Cc1cccc(OCCn2c(NC(=O)c3ccco3)nc3ccccc32)c1,4,1.6,-9,-21,2,73*
O=C(Nc1nccs1)c1ccc(COc2ccccc2Br)o1,2,0.027,-14,-57,3,44
CCOc1cc(S(=O)(=O)NCc2ccccc2)ccc1Br,4,/,/,/,/,3
CCOC(=O)c1c(CN(C)C)n(-c2ccccc2)c2cc(Br)c(OC)cc12,1,/,26*,-61,11,-5
COc1ccccc1C(=O)NCC(=O)OCC(=O)c1ccc2c(c1)-c1ccccc1C2,5,/,-5,-13,18,5
COCCNC(=O)C(NC(=O)C1CCCCC1)C(C)C (stereo unspecified),2,/,/,/,/,-14
CCc1ccc(-c2csc(NC(=O)c3cccnc3)n2)cc1,1,/,-7,-21,4,7
S=C(NCCCn1ccnc1)NC1CCCCC1,1,/,7,-22,16,-14
O=C(COC(=O)/C=C/c1ccccc1[N+](=O)[O-])NCC(F)(F)F,0,/,/,/,/,12
CCCCOc1ccc(C(=O)N/C(=C/C=C/c2ccccc2)C(=O)NCCCO)cc1,0,/,2,-15,48*,8
Cc1cc(C)c2nc(NNC(=O)c3ccc(S(=O)(=O)N4CCc5ccccc5C4)cc3)sc2c1,2,0.94,1,31,5,19
O=C1CN(C(=O)COc2ccc(Br)cc2)c2ccccc2N1,4,/,/,/,/,-5
CC(=O)N1CCN(c2ccc(OC[C@H]3CO[C@](Cn4ccnc4)(c4ccc(Cl)cc4Cl)O3)cc2)CC1,1,3.8*,-7,93*,19,-45
COCCCNc1c2c3c(cccc3[nH]c1=O)C(=O)c1ccccc1-2,-1,1.2,35*,0,7,-1
COc1ccc(C(C#N)N2N=C(c3ccccc3)CC2c2ccccc2)cc1OC (stereo unspecified),4,/,-8,-13,10,8
C=CCNC(=S)NNC(=O)COc1ccc2cc(Br)ccc2c1,2,/,/,/,/,59*
Cc1ccc(C(=O)N(CCCN(C)C)c2nc3ccc(Cl)cc3s2)cc1C,1,/,/,/,/,89*
CCCC[C@H](CN(N=O)[C@@H](Cc1ccccc1)CN(C)N=O)N(CCc1ccccc1)N=O,8.9*,0.9,/,/,/,4
Cc1cccc2cc(C#N)c(NCCNC(=O)COc3ccccc3)nc12,10*,/,/,/,/,-7
CC(C)=CCCC(C)NC(=O)NC1CCCCC1 (stereo unspecified),-1,1.5,/,-6,27*,18
O=C(c1ccccc1)N1CCN(C(=O)c2ccccc2Br)CC1,0,-7.7*,0,-26,3,-19
